Measured values gathered from unrelated publications.
Protocols differ between the studies behind these lines.
CDK7 with cyclin H: Cyclin-dependent kinase 7, with cyclin H (CDK7, Homo sapiens, UniProt P50613)
CDK7: Cyclin-dependent kinase 7 (CDK7, Homo sapiens, UniProt P50613)

CC(C)(C)c1nc2c(s1)c1nc(N)ncc1c1ccc(NS(=O)(=O)c3c(F)cccc3F)c(F)c12
remaining activity (CDK7 with cyclin H; enzyme activity, inhibitor, radiometric; 1 µM): 123%

CCS(=O)(=O)c1cc2cc(C[C@@](O)(CC(C)(C)c3ccc(F)cc3C(N)=O)C(F)(F)F)[nH]c2cn1
remaining binding (CDK7; cell-free assay, competition with immobilised ligand; 1 µM): 99%

CCN(CC)CCNC(=O)c1c(C)[nH]c(/C=C2\C(=O)Nc3ccc(F)cc32)c1C
remaining signal (CDK7 with cyclin H; cell-free assay; 0.5 µM): 73.4%

Cc1ccc(Nc2nccc(N(C)c3ccc4c(C)n(C)nc4c3)n2)cc1S(N)(=O)=O
inhibition (CDK7 with cyclin H; enzyme activity, inhibitor; 0.3 µM): 8%

C[C@H](c1ccc(F)cc1)N(Cc1cccc(C(=O)O)c1)C(=O)c1cnc2ccccc2c1
remaining binding (CDK7; cell-free assay, competition with immobilised ligand; 1 µM): 100%

Nc1ncnc2occ(-c3ccc(NC(=O)Nc4cc(C(F)(F)F)ccc4F)cc3)c12
remaining signal (CDK7; cell-free assay, inhibitor; 20 µM): 0.9%

O=C1NC(=O)c2cc(Nc3ccc(F)cc3)c(Nc3ccc(F)cc3)cc21
remaining signal (CDK7 with cyclin H; cell-free assay; 0.5 µM): 100%

CC(C)(O)[C@H]1CC[C@H](Nc2ccc3ncc(-c4cccc(C(F)(F)F)c4)n3n2)CC1
remaining activity (CDK7 with cyclin H; enzyme activity, inhibitor; 1 µM): 96.6%

Cc1cc(NC(=O)c2cccc3cc(-c4cccc5[nH]nc(N)c45)ccc23)ccc1F
activity vs control (CDK7; enzyme activity, inhibitor; 0.1 µM): 117%

CC(=O)Nc1c(C(C)=O)c(=O)n(C)c2nc(-c3ccc(Cl)cc3Cl)c(-c3ccc(Cl)cc3)cc12
remaining binding (CDK7; cell-free assay, competition with immobilised ligand; 1 µM): 100%

Cn1cc2c3ccccc3nc-2c2ccccc21
inhibition (CDK7 with cyclin H; enzyme activity, inhibitor, ADP detection; 10 µM): 38.3%

Cc1sc(C(=O)NC2COC2)cc1-n1cc(NC(=O)Nc2c(F)cccc2Cl)cn1
remaining activity (CDK7 with cyclin H; enzyme activity, inhibitor; 10 µM): 103%

COC(=O)C1=CO[C@@H](C)[C@H]2CN3CCc4c([nH]c5ccccc45)[C@@H]3C[C@H]12
inhibition (CDK7 with cyclin H; enzyme activity, inhibitor, ADP detection; 10 µM): -41.8%

CS(=O)(=O)N1CCCC(NC(=O)[C@H](CCC2CCCCC2)NC(=O)c2ccc(CNc3ncnc4c3nnn4-c3ccccc3)cc2)C1 (stereo partly drawn)
remaining binding (CDK7; cell-free assay, competition with immobilised ligand; 0.1 µM): 100%

CCCCNc1ncc2c(-c3ccc(F)cc3)nn(C[C@H]3CC[C@H](N)CC3)c2n1
inhibition (CDK7; target engagement in cells, inhibitor, chemoproteomics; 20 mM): 31.5%

Cc1ccc(NC(=O)c2ccc(C)c(C(F)(F)F)c2)cc1C#Cc1nn(C2CCC(O)CC2)c2ncnc(N)c12 (stereo not drawn)
remaining signal (CDK7; cell-free assay; 10 µM): 103%

CNC(=O)c1cc(Oc2ccc(NC(=O)Nc3ccc(Cl)c(C(F)(F)F)c3)cc2)ccn1
inhibition (CDK7 with cyclin H; enzyme activity, inhibitor; 0.3 µM): -3%

COc1c(-c2ccccc2)oc2c(ccc3occc32)c1=O
inhibition (CDK7 with cyclin H; enzyme activity, inhibitor, ADP detection; 10 µM): -0.1%

Oc1ccc(-c2nc(-c3ccncc3)c(-c3ccc(F)cc3)[nH]2)cc1
remaining signal (CDK7 with cyclin H; cell-free assay; 0.5 µM): 99.4%

Cc1cc(NC(=O)c2cccc(S(F)(F)(F)(F)F)c2)cc(-n2ccn3nc(-c4cccnc4)cc23)c1
remaining binding (CDK7; cell-free assay, competition with immobilised ligand; 1 µM): 100%

C=C1CC[C@@H]2[C@](C)(CO)[C@H](O)CC[C@@]2(C)[C@@H]1CCC1=CCOC1=O
inhibition (CDK7 with cyclin H; enzyme activity, inhibitor, ADP detection; 10 µM): 22.8%

CO[C@@H](C)c1c(Nc2ccc([C@@H](N(C)C(=O)C3CCS(=O)(=O)CC3)C(F)(F)F)cc2)cnc2cc(Cl)nn12
remaining binding (CDK7; cell-free assay, competition with immobilised ligand; 1 µM): 100%

COc1cc2oc(-c3ccccc3)cc(=O)c2c(OC)c1OC
inhibition (CDK7 with cyclin H; enzyme activity, inhibitor, ADP detection; 10 µM): 22.4%

Cc1nc(Cc2cccc(C(F)(F)F)c2)sc1-c1ccc(C(N)=O)nc1
remaining binding (CDK7; cell-free assay, competition with immobilised ligand; 1 µM): 90%

Cc1cc(=O)c2c(O)cc(O)cc2o1
inhibition (CDK7 with cyclin H; enzyme activity, inhibitor, ADP detection; 10 µM): 29.4%

C[C@H](c1ccnc(Nc2nc3ccc(-c4cc(N(C)C)ncn4)cc3[nH]2)c1)N1CCN(C(=O)CC(F)(F)F)CC1
remaining binding (CDK7; cell-free assay, competition with immobilised ligand; 0.1 µM): 93%

C=C(C)[C@@H]1CC[C@]2(C(=O)O)CC[C@]3(C)[C@H](CC[C@@H]4[C@@]5(C)CC[C@H](O)C(C)(C)[C@@H]5CC[C@]43C)[C@@H]12
inhibition (CDK7 with cyclin H; enzyme activity, inhibitor, ADP detection; 10 µM): 35.2%

COc1cc(-c2cc(-c3ccc(N4CCNCC4)cc3)cnc2C)cc(OC)c1OC
inhibition (CDK7; enzyme activity, inhibitor; 0.1 µM): 0%

CN1C(=N)N(C)/C(=C/c2c[nH]c3ccccc23)C1=O
inhibition (CDK7 with cyclin H; enzyme activity, inhibitor, ADP detection; 10 µM): 34.1%

Cc1cnc(NC2CCOCC2)nc1-n1cnc(C(=O)NC(CN)c2cc(F)cc(Cl)c2)c1 (stereo not drawn)
remaining activity (CDK7; enzyme activity, inhibitor, radiometric; 1 µM): 16%
